# Screens deposited in PubChem by several laboratories.
# In the library only some 11% were active in any assay of this set; here they are far more common.
# RORa activator = activators of human nuclear receptor RORA. P35398. CHO-K1 Gal4-RORA LBD luciferase reporter, luminescence; percent increase over mock-subtracted basal signal. activation, % at 10 µM. 65,000 tested, 1.5% active. AID 560;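 active means activation above the mean of all tested compounds plus 3 SD, cut at about 49% in these data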;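 further: 0% = DMSO-treated RORA cells and 100% = added signal equal to DMSO minus mock-transfected cells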
# M1 ag = agonists of M1 muscarinic receptor; B-score at 10 µM; CHO-M1 cells, Fluo-4 calcium fluorescence, agonist mode; stronger effect = higher value; AID 626; 64,000 tested, 3% active;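 active means fluorescence rise, raw or as B-score row- and column-corrected plate score, outside the 99.7% band of its plate's samples, either direction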
# M1 antagonist = antagonists of rat M1 muscarinic receptor; P08482; CHO-M1 cells, Fluo-4 calcium, ACh EC80 antagonist mode; stronger effect = lower value; B-score at 10 µM; 64,000 tested, 3.4% active;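 active means calcium fluorescence response, raw or row-and-column corrected B-score, differing from the plate sample mean either way at a set confidence level, mostly lower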
# Target sequence (P08482 whole entry, looked up): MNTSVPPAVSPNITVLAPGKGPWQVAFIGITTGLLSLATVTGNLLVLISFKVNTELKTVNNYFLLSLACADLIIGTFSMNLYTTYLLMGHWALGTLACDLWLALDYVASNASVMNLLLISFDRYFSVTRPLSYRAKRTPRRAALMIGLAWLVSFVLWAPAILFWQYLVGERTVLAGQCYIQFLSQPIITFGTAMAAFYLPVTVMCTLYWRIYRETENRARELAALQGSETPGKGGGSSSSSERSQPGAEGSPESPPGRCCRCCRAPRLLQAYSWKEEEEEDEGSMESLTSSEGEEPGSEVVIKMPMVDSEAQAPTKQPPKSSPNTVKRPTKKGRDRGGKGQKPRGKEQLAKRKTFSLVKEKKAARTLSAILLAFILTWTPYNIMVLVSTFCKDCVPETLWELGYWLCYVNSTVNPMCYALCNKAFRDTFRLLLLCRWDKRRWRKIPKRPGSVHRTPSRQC
# D1 allo mod = allosterically modulates the human D1 dopamine receptor; P21728; HEK293 D1, CRE-luciferase, dopamine EC30 potentiation; actives deviate in either direction; B-score at 10 µM; 58,000 tested, 5.9% active;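 active means luminescence count or its row- and column-corrected plate score outside the 99.7% band of the plate's sample wells, on either side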
# Htt clearance = mutant huntingtin protein clearance; 47,000 tested, 0.42% active; HeLa Exon1htt(103Q)mCFP, aggregate imaging; zero = plate's median compound well; inhibition, % at 1.5 µM;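 active means inhibition of aggregate fluorescence above about 70%, also judged a hit by eye on the cell image, limit read from the data, passing the limit was not always enough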;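 further: cells exposed to compound for three days before fixation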
# SF-1 act = activators of human nuclear receptor SF-1 | Q13285 | CHO-K1 Gal4-SF-1 LBD luciferase reporter; % increase over DMSO SF-1-specific signal | activation, % at 10 µM | 65,000 tested, 1.9% active;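 active means activation above the mean activation of all tested compounds plus 3 SD, cut at about 50% in these data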
#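 Test system: transient Gal4-SF-1 LBD reporter, CHO-K1; Amount: 4,000 CHO-K1 cells per well; Doses: 10 µM only; Timing: compound exposure 20 h at 37 °C; Signal: luciferase light emission; Read-out basis: percent activation relative to DMSO median and mock-transfected background; Control set: DMSO negative control and −SF1 background wells; Replicates: one test per compound.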
# M1 antag confirm = confirmation of rat M1 muscarinic receptor antagonists. shares compounds with M1 antagonist. CHO-M1 cells, Fluo-4 calcium, ACh EC80 antagonism; stronger effect = lower value. 1,700 tested, 43% active. calcium response (max-min fluorescence) at 10 µM;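 active means calcium response below the same-plate mean of wells given acetylcholine alone at its 80%-effect dose, minus 3 SD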;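 further: raw fluorescence intensity difference in arbitrary instrument units and not normalized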
# mGluR4 antag = acts on human mGluR4 in M1 antagonist selectivity test | 1,700 tested, 0.9% active | CHO-mGluR4 calcium flux, Fluo-4 fluorescence, glutamate EC80; stronger effect = lower value | AID 678 | shares compounds with M1 antagonist | fluorescence response (max-min) at 10 µM;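 active means fluorescence response below the plate's average for near-maximal glutamate wells, less 3 SD of those wells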;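 further: raw unnormalized fluorescence span taken in the window right after glutamate addition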
# * hit, by the source's call; / = not tested or not shown.
SMILES,RORa activator,M1 ag,M1 antagonist,D1 allo mod,Htt clearance,SF-1 act,M1 antag confirm,mGluR4 antag
CCCc1nc(SCc2ccccn2)c2c(=O)n(C)c(=O)n(C)c2n1,17.5,-1.09,-1.38*,/,-15.7,-0.7,405*,204
COc1cc(C(=S)N2CCCC2)cc(Cl)c1O,-7.1,-0.0105,-2.02*,/,/,-6.7,685,246
CN(C)C(CNC(=O)c1cccc(S(=O)(=O)N2CC3(C)CC2CC(C)(C)C3)c1)c1ccco1 (stereo unspecified),8.5,0.0504,-3.29*,0.0429,/,1.4,517*,159
CCOC(=O)c1[nH]c2ccc(OC)cc2c1NC(=O)CCN1CCC(C)CC1,-8.9,0.256,-1.54*,-0.53,/,-11.0,426*,221
COc1cccc(C2C(C(=O)c3sc(C)nc3C)=C(O)C(=O)N2CCN(C)C)c1OC (stereo unspecified),-32.3,0.0313,0.093,/,/,5.5,/,/
CSc1nc2ccc(S(=O)(=O)N3CCOCC3)cc2s1,14.4,-0.482,-4.66*,0.222,/,0.6,298*,167
O=C1CC(O)(C(F)F)Oc2ccc3ccccc3c21 (stereo unspecified),7.3,-0.784,-2.64*,1.23,-21.7,-9.4,600,271
CCOC(=O)N1CCC(Nc2c(N3CCN(c4cccc(C(F)(F)F)c4)CC3)c(=O)c2=O)CC1,15.3,0.491,1.12,-0.00102,2.3,-19.9,/,/
N#Cc1nc(COc2ccccc2)oc1NCCN1CCOCC1,0.6,0.65,0.0861,-1.13,-32.4,10.9,/,/
CCOc1nc(Nc2ccc(OC)c(Cl)c2)nc(OCC)n1,/,/,/,/,43.5,/,/,/
CCOC(=O)c1ccc(NC(=O)NCCN2CCCCC2)cc1,16.6,-0.0674,-3.41*,0.0713,/,-0.4,512,216
CN(CC(=O)N1CCCc2c1c(=O)oc1ccc(O)cc21)Cc1ccccc1,5.9,0.74,-6.46*,-1.18,-12.6,-3.2,467*,212
O=c1[nH]c2cc3c(cc2cc1CN(CC1CCCO1)S(=O)(=O)c1ccc(Cl)cc1)OCCO3 (stereo unspecified),-9.2,0.0128,-4.2*,/,/,-8.2,614,269
COC(=O)c1[nH]c2ccccc2c1NC(=O)CCN1CCN(C2CCCCC2)CC1,13.8,-0.826,-3.65*,-0.426,-7.0,11.8,389*,230
O=C(NCc1ccc2c(c1)OCO2)C1CC(=O)N(C2CCCC2)C1 (stereo unspecified),8.2,-0.562,-2.91*,-0.758,-8.3,8.5,515,222
CSc1nc2ccc(S(=O)(=O)N3CCCCC3)cc2s1,/,/,/,/,36.1,/,/,/
CCCCC(CCC(=O)Nc1ccccc1C(=O)OCC)C(=O)O (stereo unspecified),3.8,1.46,-4.29*,-0.0358,43.6,7.0,685,251
Cn1c(-c2ccc(F)cc2)cnc1SCC(=O)N1CCCCC1,-3.7,0.00462,-2.24*,-4.33*,-5.1,15.5,430,222
CCCCNC1C(CC)C(CCC)C(C#N)(C#N)C1(C#N)C#N (stereo unspecified),-45.4,-0.3,-0.281,-0.0806,34.2,-22.4,/,/
Cc1ccc(N2C(=O)CC(Sc3ncn[nH]3)C2=O)cc1C (stereo unspecified),/,/,/,/,14.9,/,/,/
COc1ccc(C2CC(=O)C(C=NCCN3CCOCC3)=C(O)C2)cc1 (stereo unspecified),9.7,0.7,0.146,-0.211,11.7,-11.7,/,/
CCc1nnc(NC(=O)c2cccc(OC)c2)s1,/,0.203,0.0923,-3.49,/,/,/,/
CS/C(=N\S(=O)(=O)c1cccs1)NC(=O)CSc1nc2ccccc2s1,7.3,-2.84,0.0319,/,-12.4,9.1,/,/
CN(Cc1ccccc1)Cc1nc2c([nH]1)c(=O)n(C)c(=O)n2C,4.5,-0.205,0.00667,-0.131,/,6.1,/,/
CCOc1ccc(C(=O)N2CCC(C(=O)c3ccc4c(c3)OCCO4)CC2)cc1,10.5,0.033,0.357,-0.0813,-13.7,-7.3,/,/
SMILES,RORa activator,M1 ag,M1 antagonist,D1 allo mod,Htt clearance,SF-1 act,M1 antag confirm,mGluR4 antag
CC(C)(C)N=C1NC(=NC(C)(C)C)c2ccccc21,18.5,-0.308,-6.18*,-5.33*,/,-0.3,417,233
CCC(C)N(C(=O)COC(=O)Cc1n[nH]c(=O)c2ccccc12)C1CCS(=O)(=O)C1 (stereo unspecified),-26.3,0.987,-3.57*,0.175,/,-3.2,641,242
O=c1oc(-c2ccco2)nc2ccccc12,-0.4,0.241,0.0461,0.286,/,-3.0,/,/
Cc1noc(C)c1COc1cccc(C(=O)Nc2ccc(OCc3ccccc3)cc2)c1,/,/,/,/,44.3,/,/,/
COc1ccc(OCc2cccc(C(=O)Nc3cc(C)on3)c2)cc1,/,/,/,/,-9.4,/,/,/
O=c1c2ccccc2[nH]c(=S)n1CCCN1CCN(C2CCCCC2)CC1,10.2,0.243,-2.31*,-0.844,23.7,-1.1,485*,232
Cc1ccc(N2CCCCn3c2nc2c3c(=O)n(CC(=O)O)c(=O)n2C)cc1,-8.0,-0.443,0.196,0.467,-0.1,14.5,/,/
CS(=O)(=O)Nc1ccc(Cc2ccc(NS(C)(=O)=O)cc2)cc1,-8.5,-0.0647,-3.17*,-1.32,-55.2,-7.6,552,230
COc1ccc(CCn2c(=N)c(C(=O)NCc3ccco3)cc3c(=O)n4ccccc4nc32)cc1,-9.4,0.705,-2.71*,-3.72*,/,-1.7,540,229
O=C(CN(Cc1cccs1)C(=O)CN1C(=O)COc2ccccc21)NCc1ccco1,1.1,0.286,1.11,0.0151,37.1,0.7,/,/
CC1CCN(CCc2nc3cc(NS(=O)(=O)c4ccc(F)cc4)ccc3n2C)CC1,12.7,-0.101,-4*,0.0906,-5.8,21.1,405*,267
CC1CC(C)CN(c2cc(=O)n(Cc3ccc(F)cc3)c(=O)[nH]2)C1 (stereo unspecified),/,/,/,/,20.4,/,/,/
CCOC(=O)c1ccc(COC(=O)c2cc3ccccc3oc2=O)o1,-1.2,0.0827,-2.38*,1.39,/,-11.5,473*,206
Cc1c(NC(=O)CSc2ccccc2C(=O)Nc2cccnc2)c(=O)n(-c2ccccc2)n1C,4.5,0.34,-0.0829,-0.202,/,6.2,/,/
CC(C)CC(=O)Nc1ccccc1Oc1ccccc1,/,/,/,/,-19.6,/,/,/
Cn1c(CCN2CCCCC2)nc2cc(NC(=O)C3CCCCC3)ccc21,16.0,-0.231,-3.85*,-1.39,/,21.0,408*,198
CCOC(=O)c1c(NC(=O)c2ccccc2Br)sc2c1CCc1ccccc1-2,/,/,/,/,-18.6,/,/,/
O=C(CN1CCCC1)N1CCCc2c1c(=O)oc1ccc(OCc3ccccc3)cc21,11.1,-0.236,-2.46*,0.248,-4.5,-0.6,384*,191
